Test: Antiischemic activity in forebrain neurons assessed as necrotic neuronal population at 100 uM after 20 mins
Format: functional, Homo sapiens, Neuron
Conditions: not given
Summary of the method: (§1)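 Isolated forebrain neurons at 1×10^6 cells/100 µl pretreated with compound (100 µM) 20 min at 37 °C, then exposed to equal volume of H2O2 (300 µM) 1 h at 37 °C; untreated cells held 1 h 20 min. Cells washed twice in cold PBS, stained FITC-Annexin V/propidium iodide 15 min at room temperature in dark. 10,000 cells read by flow cytometry (ex 488 nm; em 530, 670 nm); quadrant percentages.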

Row | SMILES | Activity [%]
1 | O=C1Nc2ccccc2CN2C(=O)CC[C@@H]12 | 5.56
2 | NC(=O)CC[C@@H]1NCc2ccccc2NC1=O | 4.75
3 | C[C@@H]1NCc2ccccc2NC1=O | 5.35
4 | O=C1Nc2ccccc2CN2C[C@@H](O)C[C@@H]12 | 5.68
5 | CSCC[C@@H]1NCc2ccccc2NC1=O | 4.73
6 | CSCC[C@H]1NCc2ccccc2NC1=O | 0.52
7 | COC(=O)C[C@@H]1NCc2ccccc2NC1=O | 4.73
8 | O=C1Nc2ccccc2CN2CCC[C@H]12 | 0.64
9 | O=C1Nc2ccccc2CN[C@@H]1Cc1c[nH]c2ccccc12 | 0.5
10 | O=C1Nc2ccccc2CN[C@H]1Cc1ccccc1 | 2.07
11 | O=C1Nc2ccccc2CN[C@@H]1Cc1ccccc1 | 0.68
12 | O=C1Nc2ccccc2CN[C@H]1CSCc1ccccc1 | 5.05
13 | C[C@H]1NCc2ccccc2NC1=O | 0.98
14 | O=C1Nc2ccccc2CN[C@H]1Cc1c[nH]c2ccccc12 | 4.33
15 | O=C1Nc2ccccc2CN[C@H]1Cc1ccc(OCc2ccccc2)cc1 | 4.99
16 | O=C1Nc2ccccc2CN2CCC[C@@H]12 | 5.51

Test: Antiischemic activity in forebrain neurons assessed as viable cells at 100 uM after 20 mins
Format: functional
Conditions: Homo sapiens, Neuron, read-out: Activity
Summary of the method: as §1

Row | SMILES | viability at 100 µM [%]
17 | O=C1Nc2ccccc2CN2C(=O)CC[C@@H]12 | 66.1
18 | NC(=O)CC[C@@H]1NCc2ccccc2NC1=O | 67.2
19 | C[C@@H]1NCc2ccccc2NC1=O | 60.4
20 | O=C1Nc2ccccc2CN2C[C@@H](O)C[C@@H]12 | 87.5
21 | CSCC[C@@H]1NCc2ccccc2NC1=O | 82.7
22 | CSCC[C@H]1NCc2ccccc2NC1=O | 77.8
23 | COC(=O)C[C@@H]1NCc2ccccc2NC1=O | 65.2
24 | O=C1Nc2ccccc2CN2CCC[C@H]12 | 84.5
25 | O=C1Nc2ccccc2CN[C@@H]1Cc1c[nH]c2ccccc12 | 75
26 | O=C1Nc2ccccc2CN[C@H]1Cc1ccccc1 | 70.1
27 | O=C1Nc2ccccc2CN[C@@H]1Cc1ccccc1 | 79
28 | O=C1Nc2ccccc2CN[C@H]1CSCc1ccccc1 | 64.4
29 | C[C@H]1NCc2ccccc2NC1=O | 69
30 | O=C1Nc2ccccc2CN[C@H]1Cc1c[nH]c2ccccc12 | 61.3
31 | O=C1Nc2ccccc2CN[C@H]1Cc1ccc(OCc2ccccc2)cc1 | 66.5
32 | O=C1Nc2ccccc2CN2CCC[C@@H]12 | 66.2

Test: Antiischemic activity in forebrain neurons assessed as apoptotic neuronal population at 100 uM after 20 mins
Format: functional, Homo sapiens, Neuron
Conditions: not given
Summary of the method: as §1

Row | SMILES | Activity [%]
33 | O=C1Nc2ccccc2CN2C(=O)CC[C@@H]12 | 24.62
34 | NC(=O)CC[C@@H]1NCc2ccccc2NC1=O | 24.93
35 | C[C@@H]1NCc2ccccc2NC1=O | 29.47
36 | O=C1Nc2ccccc2CN2C[C@@H](O)C[C@@H]12 | 3.79
37 | CSCC[C@@H]1NCc2ccccc2NC1=O | 9.08
38 | CSCC[C@H]1NCc2ccccc2NC1=O | 16.96
39 | COC(=O)C[C@@H]1NCc2ccccc2NC1=O | 25.75
40 | O=C1Nc2ccccc2CN2CCC[C@H]12 | 11.72
41 | O=C1Nc2ccccc2CN[C@@H]1Cc1c[nH]c2ccccc12 | 21.06
42 | O=C1Nc2ccccc2CN[C@H]1Cc1ccccc1 | 25.58
43 | O=C1Nc2ccccc2CN[C@@H]1Cc1ccccc1 | 17.26
44 | O=C1Nc2ccccc2CN[C@H]1CSCc1ccccc1 | 26.01
45 | C[C@H]1NCc2ccccc2NC1=O | 26.85
46 | O=C1Nc2ccccc2CN[C@H]1Cc1c[nH]c2ccccc12 | 30.86
47 | O=C1Nc2ccccc2CN[C@H]1Cc1ccc(OCc2ccccc2)cc1 | 23.63
48 | O=C1Nc2ccccc2CN2CCC[C@@H]12 | 23.27

Test: Antiischemic activity in forebrain neurons assessed as necrotic and delayed apoptotic neuronal population at 100 uM after 20 mins
Format: functional, Homo sapiens, Neuron
Conditions: not given
Summary of the method: as §1

Row | SMILES | Activity [%]
49 | O=C1Nc2ccccc2CN2C(=O)CC[C@@H]12 | 3.75
50 | NC(=O)CC[C@@H]1NCc2ccccc2NC1=O | 3.12
51 | C[C@@H]1NCc2ccccc2NC1=O | 4.8
52 | O=C1Nc2ccccc2CN2C[C@@H](O)C[C@@H]12 | 3.08
53 | CSCC[C@@H]1NCc2ccccc2NC1=O | 3.5
54 | CSCC[C@H]1NCc2ccccc2NC1=O | 3.98
55 | COC(=O)C[C@@H]1NCc2ccccc2NC1=O | 4.28
56 | O=C1Nc2ccccc2CN2CCC[C@H]12 | 3.1
57 | O=C1Nc2ccccc2CN[C@@H]1Cc1c[nH]c2ccccc12 | 3.47
58 | O=C1Nc2ccccc2CN[C@H]1Cc1ccccc1 | 1.21
59 | O=C1Nc2ccccc2CN[C@@H]1Cc1ccccc1 | 0.68
60 | O=C1Nc2ccccc2CN[C@H]1CSCc1ccccc1 | 4.58
61 | C[C@H]1NCc2ccccc2NC1=O | 3.2
62 | O=C1Nc2ccccc2CN[C@H]1Cc1c[nH]c2ccccc12 | 3.55
63 | O=C1Nc2ccccc2CN[C@H]1Cc1ccc(OCc2ccccc2)cc1 | 4.83
64 | O=C1Nc2ccccc2CN2CCC[C@@H]12 | 5.04

Reference: ChEMBL document CHEMBL1139068, “Amino acid-based enantiomerically pure 3-substituted 1,4-benzodiazepin-2-ones: a new class of anti-ischemic agents” (2007)
